Measured values as given in ChEMBL document CHEMBL3227938, “Quantitative structure-activity relationships for biguanides, carbamimidates, and bisbiguanides as inhibitors of Streptococcus mutans No. 6715” (J Med Chem, 1979).

Legend:
[1] = Octanol-phosphate buffer partition coefficient, log P of the compound at pH 11.5; format: physicochemical
Method in brief: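 Compound partitioned between 0.05 M phosphate buffer (pH 11.5) and octanol, each pre-saturated with the other. Gentle shaking for 90 min at 25 ± 5 °C. Phase ratio and sample amount set so the buffer-layer absorbance fell between 0.2 and 0.9 (1-cm cell, buffer blank). Free-base P was corrected for degree of ionization using pKa.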

Streptococcus mutans [2] = experiment: Antimicrobial activity against Streptococcus mutans 6715 after 24 hrs by spectrophotometry; format: functional
Method in brief: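 Inoculated with a 24-h S. mutans 6715 culture and incubated anaerobically at 37 °C. Growth read spectrophotometrically. Dilution series run in sets of five tubes. MIC is the lowest drug level with readings above 60% T at 24 h. Repeat determinations agreed.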

Streptococcus mutans [3] = experiment: Antimicrobial activity against Streptococcus mutans 6715 after 48 hrs by spectrophotometry; format: functional
Method in brief: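 Trypticase soy broth with sucrose and the salt of the test agent dosed from ethanol, inoculated with a 24-h S. mutans 6715 culture. Incubated anaerobically at 37 °C. Growth measured spectrophotometrically at 48 h. Each dilution tested in sets of five tubes.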

[4] = Dissociation constant, pKa of the compound in 3:1 water:ethanol at 1 x 10 '-3 M; format: physicochemical
Method in brief: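 pKa measured in duplicate by potentiometric titration in 3:1 water–ethanol at 10⁻³. pH recorded after each titrant addition, and pKa calculated by the Albert–Serjeant method.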

CCCCCC/N=C(N)/N=C(\N)Nc1ccc(Cl)cc1
logD [1]: 3.13 | log(1/MIC) (Streptococcus mutans [2]): 5 | log(1/MIC) (Streptococcus mutans [3]): 5

CNC(=N)NC(=N)Nc1ccc(Cl)cc1
logD [1]: 1.58 | log(1/MIC) (Streptococcus mutans [2]): 3 | pKa at 1000 µM [4]: 10.6 | log(1/MIC) (Streptococcus mutans [3]): 3

CCNC(=N)NC(=N)Nc1ccc(Cl)cc1
logD [1]: 2.14 | log(1/MIC) (Streptococcus mutans [2]): 3.04 | pKa at 1000 µM [4]: 10.8 | log(1/MIC) (Streptococcus mutans [3]): 3

CCCNC(=N)NC(=N)Nc1ccc(Cl)cc1
logD [1]: 2.63 | log(1/MIC) (Streptococcus mutans [2]): 3.04 | pKa at 1000 µM [4]: 10.8 | log(1/MIC) (Streptococcus mutans [3]): 3

CCCCNC(=N)NC(=N)Nc1ccc(Cl)cc1
logD [1]: 3.13 | log(1/MIC) (Streptococcus mutans [2]): 4 | pKa at 1000 µM [4]: 10.8 | log(1/MIC) (Streptococcus mutans [3]): 4

CCCCC(CC)CNC(=N)NC(=N)Nc1ccc(Cl)cc1 (stereo not drawn)
logD [1]: 4.93 | log(1/MIC) (Streptococcus mutans [2]): 5.4 | log(1/MIC) (Streptococcus mutans [3]): 5.4

CCCCCCCCNC(=N)NC(=N)Nc1ccc(Cl)cc1
logD [1]: 5.13 | log(1/MIC) (Streptococcus mutans [2]): 5.22 | log(1/MIC) (Streptococcus mutans [3]): 5.22

CCCCCCCCCCNC(=N)NC(=N)Nc1ccc(Cl)cc1
logD [1]: 6.13 | log(1/MIC) (Streptococcus mutans [2]): 5.1 | log(1/MIC) (Streptococcus mutans [3]): 5

CCCCCCCCCCCCNC(=N)NC(=N)Nc1ccc(Cl)cc1
logD [1]: 7.13 | log(1/MIC) (Streptococcus mutans [2]): 5 | log(1/MIC) (Streptococcus mutans [3]): 4.7

CCCCCCCCNC(=N)NC(=N)Nc1ccc(C)cc1
logD [1]: 4.93 | log(1/MIC) (Streptococcus mutans [2]): 5.4 | log(1/MIC) (Streptococcus mutans [3]): 5.3

CCCCC(CC)CNC(=N)NC(=N)Nc1ccc(C)cc1 (stereo not drawn)
logD [1]: 4.73 | log(1/MIC) (Streptococcus mutans [2]): 5.22 | log(1/MIC) (Streptococcus mutans [3]): 5.22

CCCCCCCCNC(=N)NC(=N)Nc1ccccc1
logD [1]: 4.43 | log(1/MIC) (Streptococcus mutans [2]): 5.22 | log(1/MIC) (Streptococcus mutans [3]): 5.04

CCCCCCCCCCNC(=N)NC(=N)Nc1ccccc1
logD [1]: 5.43 | log(1/MIC) (Streptococcus mutans [2]): 5.3 | log(1/MIC) (Streptococcus mutans [3]): 5.15

CCCCCCNC(=N)NC(=N)Nc1cccc(C(F)(F)F)c1
logD [1]: 4.31 | log(1/MIC) (Streptococcus mutans [2]): 5 | log(1/MIC) (Streptococcus mutans [3]): 4.96

CCCCCCCCNC(=N)NC(=N)Nc1cccc(C(F)(F)F)c1
logD [1]: 5.31 | log(1/MIC) (Streptococcus mutans [2]): 5.3 | log(1/MIC) (Streptococcus mutans [3]): 5.3

CCCCCCCCNC(=N)NC(=N)Nc1ccc(OC)cc1
logD [1]: 4.41 | log(1/MIC) (Streptococcus mutans [2]): 5.22 | log(1/MIC) (Streptococcus mutans [3]): 5

CCOC(=N)NC(=N)Nc1ccc(Cl)cc1
logD [1]: 2.32 | log(1/MIC) (Streptococcus mutans [2]): 3.7 | pKa at 1000 µM [4]: 9.36 | log(1/MIC) (Streptococcus mutans [3]): 3.7

CC(C)OC(=N)NC(=N)Nc1ccc(Cl)cc1
logD [1]: 2.64 | log(1/MIC) (Streptococcus mutans [2]): 3.3 | pKa at 1000 µM [4]: 9.35 | log(1/MIC) (Streptococcus mutans [3]): 3.3

CCCCOC(=N)NC(=N)Nc1ccc(Cl)cc1
logD [1]: 3.32 | log(1/MIC) (Streptococcus mutans [2]): 4.15 | log(1/MIC) (Streptococcus mutans [3]): 4

CCCCCCOC(=N)NC(=N)Nc1ccc(Cl)cc1
logD [1]: 4.32 | log(1/MIC) (Streptococcus mutans [2]): 5.1 | log(1/MIC) (Streptococcus mutans [3]): 5

CCCCCCCCOC(=N)NC(=N)Nc1ccc(Cl)cc1
logD [1]: 5.32 | log(1/MIC) (Streptococcus mutans [2]): 5.52 | log(1/MIC) (Streptococcus mutans [3]): 5.3

CCCCCCCCCCOC(=N)NC(=N)Nc1ccc(Cl)cc1
logD [1]: 6.32 | log(1/MIC) (Streptococcus mutans [2]): 5.05 | log(1/MIC) (Streptococcus mutans [3]): 5.05

N=C(NCCCCCCNC(=N)NC(=N)Nc1cccc(C(F)(F)F)c1)NC(=N)Nc1cccc(C(F)(F)F)c1
logD [1]: 5.12 | log(1/MIC) (Streptococcus mutans [2]): 5.52 | log(1/MIC) (Streptococcus mutans [3]): 5.22

N=C(NCCCCCCNC(=N)NC(=N)NC1CCCCC1)NC(=N)NC1CCCCC1
logD [1]: 4.46 | log(1/MIC) (Streptococcus mutans [2]): 5.4 | log(1/MIC) (Streptococcus mutans [3]): 5.4

N=C(NCCCCCCNC(=N)NC(=N)NC12CC3CC(CC(C3)C1)C2)NC(=N)NC12CC3CC(CC(C3)C1)C2
logD [1]: 6.04 | log(1/MIC) (Streptococcus mutans [2]): 5 | log(1/MIC) (Streptococcus mutans [3]): 5

CSc1ccc(NC(=N)NC(=N)NCCCCCCNC(=N)NC(=N)Nc2ccc(SC)cc2)cc1
logD [1]: 4.58 | log(1/MIC) (Streptococcus mutans [2]): 5.4 | log(1/MIC) (Streptococcus mutans [3]): 5.4

CCSc1ccc(NC(=N)NC(=N)NCCCCCCNC(=N)NC(=N)Nc2ccc(SCC)cc2)cc1
logD [1]: 5.58 | log(1/MIC) (Streptococcus mutans [2]): 5.7 | log(1/MIC) (Streptococcus mutans [3]): 5.7

CCCCSc1ccc(NC(=N)NC(=N)NCCCCCCNC(=N)NC(=N)Nc2ccc(SCCCC)cc2)cc1
logD [1]: 7.58 | log(1/MIC) (Streptococcus mutans [2]): 5.7 | log(1/MIC) (Streptococcus mutans [3]): 5.52

CCCCCSc1ccc(NC(=N)NC(=N)NCCCCCCNC(=N)NC(=N)Nc2ccc(SCCCCC)cc2)cc1
logD [1]: 8.58 | log(1/MIC) (Streptococcus mutans [2]): 5.52 | log(1/MIC) (Streptococcus mutans [3]): 5.3

CCCS(=O)(=O)c1ccc(NC(=N)NC(=N)NCCCCCCNC(=N)NC(=N)Nc2ccc(S(=O)(=O)CCC)cc2)cc1
logD [1]: 2.1 | log(1/MIC) (Streptococcus mutans [2]): 3.7 | log(1/MIC) (Streptococcus mutans [3]): 3.7

CCCCS(=O)(=O)c1ccc(NC(=N)NC(=N)NCCCCCCNC(=N)NC(=N)Nc2ccc(S(=O)(=O)CCCC)cc2)cc1
logD [1]: 3.1 | log(1/MIC) (Streptococcus mutans [2]): 4.7 | log(1/MIC) (Streptococcus mutans [3]): 4.52

CCCCCS(=O)(=O)c1ccc(NC(=N)NC(=N)NCCCCCCNC(=N)NC(=N)Nc2ccc(S(=O)(=O)CCCCC)cc2)cc1
logD [1]: 4.1 | log(1/MIC) (Streptococcus mutans [2]): 5.52 | log(1/MIC) (Streptococcus mutans [3]): 5.4

CCCCCCS(=O)(=O)c1ccc(NC(=N)NC(=N)NCCCCCCNC(=N)NC(=N)Nc2ccc(S(=O)(=O)CCCCCC)cc2)cc1
logD [1]: 5.1 | log(1/MIC) (Streptococcus mutans [2]): 5.4 | log(1/MIC) (Streptococcus mutans [3]): 5.4

CCCSc1ccc(NC(=N)NC(=N)NCCCCCCNC(=N)NC(=N)Nc2ccc(SCCC)cc2)cc1
logD [1]: 6.58 | log(1/MIC) (Streptococcus mutans [2]): 5.3 | log(1/MIC) (Streptococcus mutans [3]): 5.22

CCCCC(CC)CNC(=N)NC(=N)NCCCCCCNC(=N)NC(=N)NCC(CC)CCCC (stereo not drawn) [ALEXIDINE]
logD [1]: 7.04 | log(1/MIC) (Streptococcus mutans [2]): 5.15 | log(1/MIC) (Streptococcus mutans [3]): 5.1

N=C(NCCCCCCNC(=N)NC(=N)Nc1ccc(Cl)cc1)NC(=N)Nc1ccc(Cl)cc1 [CHLORHEXIDINE]
logD [1]: 4.78 | log(1/MIC) (Streptococcus mutans [2]): 5.3 | pKa at 1000 µM [4]: 10.8 | log(1/MIC) (Streptococcus mutans [3]): 5.22

CC(C)NC(=N)NC(=N)Nc1ccc(Cl)cc1 [PROGUANIL]
logD [1]: 2.43 | log(1/MIC) (Streptococcus mutans [2]): 3.04 | log(1/MIC) (Streptococcus mutans [3]): 3
